Assay results taken from ChEMBL document CHEMBL1145184, “Synthesis, X-ray crystal structure study, and cytostatic and antiviral evaluation of the novel cycloalkyl-N-aryl-hydroxamic acids” (J Med Chem, 2005).
In brackets after ≈: the same amount, converted by molar mass.

Key:
[1] = test system: MIA PaCa-2; assay: Inhibitory concentration of the compound was determined against MiaPaCa2 cell line; assay type: functional, cell-based; conditions: Homo sapiens
[2] = test system: HEp-2; assay: Inhibitory concentration of the compound was determined against Hep2 cell line; assay type: functional, cell-based; conditions: Homo sapiens
[3] = test system: MCF7; assay: Inhibitory concentration of the compound was determined against MCF-7 cell line; assay type: functional, cell-based; conditions: Homo sapiens
[4] = test system: MOLT-4; assay: Inhibitory concentration of the compound was determined against Molt 4/C8 cell line; assay type: functional, cell-based; conditions: Homo sapiens
[5] = test system: Cytomegalovirus; assay: Effective concentration against AD-169 strain of CMV virus expressed in HEL cells; assay type: functional, organism-based; conditions: Human betaherpesvirus 5, HEL
Outline: (§1)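 Human embryonic lung (HEL) cell cultures infected with cytomegalovirus at 100 plaque forming units. EC50 is the concentration that cuts plaque formation by 50%, given in µg/mL.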

[6] = test system: SW-620; assay: Inhibitory concentration of the compound was determined against SW6 20 cell line; assay type: functional, cell-based; conditions: Homo sapiens
[7] = test system: Cytomegalovirus; assay: Effective concentration against Davis strain of CMV virus expressed in HEL cells; assay type: functional, organism-based; conditions: Human betaherpesvirus 5, HEL; outline: as §1
[8] = Inhibitory concentration of the compound was determined against W138 cell line; assay type: functional, cell-based, Homo sapiens
Outline: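 Cytostatic test on human normal fibroblasts, run in the same panel as the malignant tumour lines L1210, Molt4/C8, CEM, SW620, Hep2, MiaPaCa2, MCF7 and HeLa. The value is reported as an IC50.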

[9] = test system: CCRF-CEM; assay: Inhibitory concentration of the compound was determined againstCEM cell line; assay type: functional, cell-based; conditions: Homo sapiens
[10] = test system: Cell line; assay: Minimum cytotoxic concentration that causes a microscopically detectable alteration of cell morphology; assay type: functional; conditions: Homo sapiens
[11] = test system: L1210; assay: Inhibitory concentration of the compound was determined against L1210 cell line; assay type: functional, cell-based; conditions: Mus musculus
[12] = test system: Cell line; assay: Cytotoxic concentration required to reduce cell growth by 50%; assay type: functional; conditions: Homo sapiens
Outline: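 Growth of HEL cells was measured. CC50 is the concentration that reduces cell growth by 50%, given in µg/mL.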

[13] = test system: HeLa; assay: Inhibitory concentration of the compound was determined against HeLa cell line; assay type: functional, cell-based; conditions: Homo sapiens
[14] = test system: CCRF-CEM; assay: Inhibitory concentration was determined against CEM cell line; assay type: functional, cell-based; conditions: Homo sapiens
[15] = test system: HeLa; assay: Inhibitory concentration of the compound was determined againstHeLa cell line; assay type: functional, cell-based; conditions: Homo sapiens
[16] = test system: CCRF-CEM; assay: Inhibitory concentration ofthecompound was determined against CEM cell line; assay type: functional, cell-based; conditions: Homo sapiens
[17] = test system: L1210; assay: Inhibitory concentration against L1210 cell line; assay type: functional, cell-based; conditions: Mus musculus

SMILES	IC50 [1] [µM]	IC50 [2] [µM]	IC50 [3] [µM]	IC50 [4] [µM]	EC50 [5] [µg/mL]	IC50 [6] [µM]	EC50 [7] [µg/mL]	IC50 [8] [µM]	IC50 [9] [µM]	MCC [10] [µg/mL]	IC50 [11] [µM]	CC50 [12] [µg/mL]	IC50 [13] [µM]	IC50 [14] [µM]	IC50 [15] [µM]	IC50 [16] [µM]	IC50 [17] [µM]
O=C(N(O)c1ccc(Cl)cc1)C12CC3CC(CC(C3)C1)C2	> 100	> 100	> 100	≥ 500	13 (≈ 42.5 µM)	> 100	7 (≈ 22.9 µM)	> 100	> 500	100	290	> 50	> 100	–	–	–	–
Nc1ccn(C[C@@H](CO)OCP(=O)(O)O)c(=O)n1.O.O [CIDOFOVIR]	–	–	–	–	0.18	–	0.29	–	–	≥ 400	–	24	–	–	–	–	–
Nc1nc2c(ncn2COC(CO)CO)c(=O)[nH]1 [GANCICLOVIR]	–	–	–	–	0.37 (≈ 1.45 µM)	–	0.37 (≈ 1.45 µM)	–	–	≥ 400	–	–	–	–	–	–	–
O=C(CCC1CCCC1)N(O)c1ccc(Cl)cc1	7	20	10	28	10 (≈ 37.3 µM)	10	8 (≈ 29.9 µM)	10	–	100	38	20 (≈ 74.7 µM)	–	37	30	–	–
O=C(CC1CCCCC1)N(O)c1ccc(Cl)cc1	8	9	10	33	7.3 (≈ 27.3 µM)	9	6.2 (≈ 23.2 µM)	50	16	50	26	129 (≈ 482 µM)	–	–	30	–	–
O=C(CC1CCCCC1)N(O)c1ccccc1	40	> 100	> 100	41	8 (≈ 34.3 µM)	20	8 (≈ 34.3 µM)	70	40	100	27	> 200	30	–	–	–	–
O=C(C1CCCCC1)N(O)c1ccc(Cl)cc1	20	40	80	19	7.3 (≈ 28.8 µM)	10	8.9 (≈ 35.1 µM)	100	–	≥ 20	16	28 (≈ 110 µM)	–	–	30	17	–
O=C(CCC1CCCCC1)N(O)c1ccc(Cl)cc1	10	30	20	24	1.5 (≈ 5.32 µM)	20	0.8 (≈ 2.84 µM)	30	36	≥ 4	21	4.7 (≈ 16.7 µM)	–	–	30	–	–
O=C(C1CC1)N(O)c1ccc(Cl)cc1	> 100	> 100	> 100	24	> 20	60	> 20	> 100	25	100	–	37 (≈ 175 µM)	–	–	> 80	–	22
